# Assay results reported in article PMC10286277 (ACS Omega, 2023).
# How the values were obtained:
# [1] = system: pUC19 DNA; experiment: Hydrolytic DNA cleavage, gel electrophoresis without external agent or light; format: biochemical; settings: 400 μM, control experiments
# In short: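 pUC19 DNA (200 ng) in 50 mM Tris–HCl, pH 8, was incubated with test compound (0–400 μM) in 10 μL for 2 h at 37 °C, with no added agent and no light. Controls used Cu(OAc)₂·H₂O, free ligand or imidazole, each at 400 μM. Samples were run on 1% agarose in TAE (pH 8.4) for 1.5 h at 60 V, stained with 0.5 μg/mL ethidium bromide and imaged under UV for conversion to nicked circular form.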
# [2] = system: cervical cancer HeLa; experiment: MTT cell viability assay; format: cell-based, human; settings: 24 h
# In short: (§1)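 Cells were seeded at 2×10^4 per well, held overnight at 37 °C in humidified CO₂ and treated with test compound at […] for 24 h. MTT (0.5 mg/mL) was added for 4 h in the dark and then removed. Formazan was dissolved in DMSO and absorbance read at 570 nm.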
# [3] = system: breast cancer MDA-MB-231; experiment: MTT cell viability assay; format: cell-based, human; settings: MDA-MB-231, 24 h
# In short: as §1
Compound,DNA cleavage by starting materials alone [1],IC50 [2] [µM],sensitivity of cells in MTT cell viability assay (in words) [3]
2-(2-Hydroxyphenyl)benzothiazoline,No cleavage was detected,–,–
"CC(=O)[O-].CC(=O)[O-].O.[Cu+2] [Cu(OAc)2·H2O, copper(II) acetate monohydrate]",No cleavage was detected,–,–
"N.N.[Cl][Pt][Cl] [cisplatin, reference compound]",–,30.9 ± 0.45,resistant
c1c[nH]cn1 [imidazole],No cleavage was detected,–,–
